Bioassay records as filed in PubChem BioAssay.
CFTR F508del cor: correctors of CFTR F508del function in bronchial epithelial cells. activity (quench increase), % at 7.58 µM. CFBE cells, YFP halide quenching; stimulated with forskolin plus potentiator P3; % fluorescence drop versus neutral controls. hit rate 0.36% among 350,000;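 active = mean added fluorescence quench of at least 8% versus neutral control, with both replicates also reaching 8%; inconclusive = only one of the mean or replicate conditions met; inactive = mean below 8% and not both replicates reaching 8%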;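 also: cells transiently co-express mutant CFTR-F508del with the halide-sensitive YFP; corrector assay measuring rescue of mutant channel to the surface after 24 h compound exposure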
FN deposition inh: fibronectin deposition inhibition. AH1F fibroblasts, Alexa488-fibronectin deposition fluorescence, overnight. inhibition, % at 12.6 µM. hit rate 0.086% among 350,000. AID 743247;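 active = mean inhibition across replicates of 30% or more, regardless of how many single replicates reach that level; inconclusive = mean under 30% yet at least half of replicates reach 30%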
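Test system: AH1F fibroblast monolayer depositing Alexa488-labelled fibronectin into matrix. Input: 10000 cells per well. Technique: fluorescence, ex 485 nm, em 525 nm. Buffer or medium: DMEM plus 2% serum, read in PBS. Timing: 1 h cell adhesion before compound, then overnight fibronectin incubation. Compound: single dose, pinned. Read-out basis: inhibition from reduced deposited-fibronectin fluorescence.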
EWS-Fli block: blocks EWS/Fli oncoprotein-driven transcription; A673 NR0B1-luciferase reporter, viability-normalised; inhibition, % at 12.6 µM; hit rate 0.67% among 350,000;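 active = mean inhibition of at least 50% after viability correction, with every replicate also passing that limit; inconclusive = mean reaches 50% but only one of two replicates passes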;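 also: firefly luciferase signal divided by Alamar Blue viability fluorescence both relative to DMSO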
PGC1a acetyl inh: PGC1a acetylation modulation, inhibitor mode | hit rate 0.17% among 350,000 | U2OS PGC1a acetylation, AlphaScreen anti-acetyl-lysine; with virally co-expressed GCN5 acetyltransferase | inhibition, % at 15.6 µM;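 active = every replicate shows inhibition of at least 40%; inconclusive = mean inhibition at least 40% but some replicate below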
HIV Env fusion: HIV envelope-mediated fusion inhibition | HeLa-JRFL Env/CEM21 cell fusion, luciferase | AID 651610 | hit rate 1.1% among 360,000 | inhibition, % at 12.3 µM;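 active = mean replicate inhibition score of at least 50 and every replicate individually at or above 50; inconclusive = only one of the two criteria met; inactive = mean below 50 and not all replicates reaching 50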
PAX8 reporter: inhibitors of PAX8 transcriptional activity in RMG-I cells; RMG-I TPO-luciferase reporter, SteadyGlo, 24 h; inhibition, % at 12.6 µM; hit rate 1.2% among 360,000; AID 652154;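 active = mean replicate inhibition at least 60% with every replicate also reaching 60%; inconclusive = only one of the two criteria is met; inactive = mean below 60% and not all replicates reaching 60%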;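 also: luciferase light reporting Pax8 driven TPO promoter activity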
Large screens that a line does not name were inactive; [ ] = dose if it differs, or a comment. Most compounds without a hit are left out; they make up all but 2.3% or so of the library.

COc1ccccc1CN(Cc1nc2ccccc2c(=O)[nH]1)S(=O)(=O)c1ccc2ccccc2c1	HIV Env fusion 98.4 (no result: CFTR F508del cor, EWS-Fli block, PGC1a acetyl inh, PAX8 reporter)
C[C@@H]1CCCCO[C@@H](CN(C)Cc2ccc(Cl)c(Cl)c2)[C@@H](C)CN([C@@H](C)CO)C(=O)c2cc(NS(=O)(=O)c3cccs3)ccc2O1	none
C[C@H]1CN([C@@H](C)CO)C(=O)c2c(c3ccccc3n2C)-c2ccccc2CO[C@@H]1CN(C)Cc1ccc(C(F)(F)F)cc1	PAX8 reporter 64 (no result: PGC1a acetyl inh, HIV Env fusion)
Cc1cccc(S(=O)(=O)N2CCCCN3[C@H](CO)[C@H](c4ccc(C#CC(C)C)cc4)[C@H]3C2)c1	PAX8 reporter 78 (no result: FN deposition inh, HIV Env fusion)
CCN(CC)CCn1c2c(c(SCC(=O)Nc3cc(OC)cc(OC)c3)nc1=O)CCC2	HIV Env fusion 61
O=C(C[C@H]1C[C@@H]2c3cc(NC(=O)CC4CC4)ccc3O[C@@H]2[C@@H](CO)O1)NCc1ccccc1F	none (no result: HIV Env fusion, PAX8 reporter)
CN1/C(=C\C(=O)Nc2ccc(Cl)cc2)C(C)(C)c2ccccc21	none (no result: PGC1a acetyl inh)
NCC[C@@H]1CC[C@@H](NC(=O)c2ccccc2F)[C@H](CO)O1	none (no result: EWS-Fli block, HIV Env fusion, PAX8 reporter)
C[C@@H]1CN([C@H](C)CO)C(=O)c2cccc(NC(=O)c3ccncc3)c2O[C@@H]1CN(C)CC1CCCCC1	none (no result: PGC1a acetyl inh)
S=C(Nc1ccc(Cl)cc1)c1nc2ccccc2[nH]1	HIV Env fusion 58.5 (no result: CFTR F508del cor, EWS-Fli block)
O=C(Nc1cccc(-c2csc(Nc3ccc(Cl)cc3)n2)c1)c1cc([N+](=O)[O-])cc(C(F)(F)F)c1	PAX8 reporter 79
O=C(NC1Cc2ccccc2C1)[C@H]1[C@H](CO)[C@H]2Cn3c(cccc3=O)[C@H]2N1C(=O)C1CCC1	none (no result: FN deposition inh, HIV Env fusion)
O=C(c1cc(-c2ccccc2Cl)nc2ccccc12)N1CCC1	none (no result: PGC1a acetyl inh)
C#CCn1c(=O)c2c(ncn2C)n(C)c1=O	HIV Env fusion 72
CCCN1C[C@H](C)[C@H](OC)CN(C)C(=O)c2cc(NC(=O)CC)ccc2OC[C@H]1C	none (no result: FN deposition inh, HIV Env fusion, PAX8 reporter)
Cc1ccc(O)c(NC2=C(Cl)C(=O)N(Cc3ccccc3)C2=O)c1	none (no result: PGC1a acetyl inh)
COc1ccc(S(=O)(=O)Nc2ccc3c(c2)C(=O)N([C@H](C)CO)C[C@H](C)[C@@H](CN(C)Cc2ccc(C(F)(F)F)cc2)OCCCC[C@H](C)O3)cc1	PAX8 reporter 104
CCOc1ccc(-c2[nH]ncc2-c2ccc(OC)c(OC)c2)c(O)c1	HIV Env fusion 66.6 (no result: CFTR F508del cor, EWS-Fli block, PAX8 reporter)
CCC(=O)N1c2ccc(S(=O)(=O)N3CCN(c4ccc([N+](=O)[O-])cc4)CC3)cc2CC1C (stereo unspecified)	PAX8 reporter 68.4 (no result: PGC1a acetyl inh)
C[C@@H]1CCCCO[C@@H](CN(C)Cc2ccc(Cl)c(Cl)c2)[C@H](C)CN([C@@H](C)CO)C(=O)c2cc(NS(=O)(=O)c3cccs3)ccc2O1	PAX8 reporter 71.2
Clc1cccc(-c2nc3nc4ccccc4nc3n2Cc2ccccc2)c1	PAX8 reporter 85 (no result: PGC1a acetyl inh, HIV Env fusion)
Cc1nnc(N/N=C/c2ccccc2C(F)(F)F)n1N	PAX8 reporter 85
C[C@@H]1CN([C@H](C)CO)C(=O)Cc2cc(NC(=O)Cc3ccccc3)ccc2O[C@H]1CN(C)S(=O)(=O)c1ccc(F)cc1	none (no result: HIV Env fusion)
C[C@H](CO)N1C[C@H](C)[C@H](CN(C)Cc2ccc(C(F)(F)F)cc2)OCCCC[C@H](C)Oc2ccc(NS(=O)(=O)c3cn(C)cn3)cc2C1=O	none (no result: FN deposition inh)
CC(C)NC(=O)Nc1ccc2c(c1)C(=O)N([C@@H](C)CO)C[C@@H](C)[C@H](CN(C)C(=O)Nc1ccc(F)cc1)OCCCC[C@H](C)O2	none
COc1ccc2c3c(n(C)c2c1)[C@@H](CO)N(C(=O)CN1CCOCC1)CC31CCN(C(=O)CC2CC2)CC1	none (no result: FN deposition inh, HIV Env fusion, PAX8 reporter)
COc1cccc(-c2cn(CC[C@H]3CC[C@@H](NC(=O)CC4CC4)[C@H](CO)O3)nn2)c1	none
C=CCNC(=O)[C@H]1[C@@H]2C(=O)O[C@@H](c3ccccc3)[C@@H](c3ccccc3)N2[C@@H](c2ccc(OCCO)cc2)[C@]12C(=O)Nc1ccccc12	none (no result: FN deposition inh, PGC1a acetyl inh)
C[C@@H]1CN([C@@H](C)CO)C(=O)c2cccc(NC(=O)C3CCCCC3)c2O[C@H]1CN(C)CC1CCCCC1	HIV Env fusion 63[16.7 µM] (no result: FN deposition inh)
C[C@@H]1CN([C@@H](C)CO)C(=O)c2cc(/C=C/c3ccccc3)cnc2O[C@H]1CN(C)C(=O)C1CCCCC1	none (no result: FN deposition inh, PAX8 reporter)
C[C@H](O)C#Cc1ccc2c(c1)O[C@H](CN(C)Cc1ccc(-c3ccccc3)cc1)[C@@H](C)CN([C@@H](C)CO)S2(=O)=O	PAX8 reporter 109 (no result: FN deposition inh, HIV Env fusion)
CCCNC(=O)C[C@H]1CC[C@@H]2[C@@H](COc3ccc(NC(=O)c4cccc(C(F)(F)F)c4)cc3C(=O)N2C)O1	HIV Env fusion 65[16.7 µM]
C[C@H]1CN([C@@H](C)CO)C(=O)Cc2cc(NC(=O)NC3CCCCC3)ccc2O[C@@H]1CN(C)Cc1ccc(-c2ccccc2)cc1	HIV Env fusion inconclusive, PAX8 reporter 103 (no result: FN deposition inh)
O=C(C[C@H]1CC[C@@H](NC(=O)NC2CCCCC2)[C@@H](CO)O1)NCc1ccc(F)cc1	none
COc1cccc(-c2ccc3c(c2)[C@@H]2[C@@H](CCN2C(=O)c2ccc(F)cc2)[C@@H](CO)N3)c1	none (no result: HIV Env fusion)
CCc1nnc(NC(=O)[C@@H](NC(=O)c2cccc(S(=O)(=O)N(CC)CC)c2)C(C)C)s1	HIV Env fusion 70 (no result: CFTR F508del cor, EWS-Fli block, PAX8 reporter)
CO[C@H]1CN(C)C(=O)c2ccc(NC(=O)c3ccc(-c4ccccc4)cc3)cc2OC[C@@H](C)NC[C@H]1C	none
O=C(NCC[C@@H]1CC[C@@H](NS(=O)(=O)c2ccccc2)[C@H](CO)O1)c1ccc2c(c1)OCO2	none (no result: FN deposition inh)
COc1cc(/C=N/Nc2nc(Nc3ccccc3)nc(-n3nc(C)cc3C)n2)cc(OC)c1OC	PAX8 reporter 80
C[C@H](CO)N1C[C@H](C)[C@@H](CN(C)C(=O)Cc2cccnc2)Oc2ncc(-c3ccccc3)cc2C1=O	none (no result: PAX8 reporter)
CCc1ccc([C@H]2[C@@H]3C(=O)C[C@@H]4C(=O)N(Cc5ccccc5)C(=O)[C@@H]4[C@@H]3CN2S(=O)(=O)c2ccc(C)cc2)cc1	HIV Env fusion 71
CN1c2ccc(C3=CCCCC3)cc2[C@H]2[C@H](CCN2C(=O)C2CCC2)[C@@H]1CO	PAX8 reporter 69
Cc1ccc(/C=C2\SC(=S)N(CCCC(=O)Nc3ccc(O)cc3)C2=O)cc1	HIV Env fusion 64
C[C@H](O)C#Cc1ccc([C@@H]2[C@@H](CO)N3CCCCN(S(=O)(=O)c4ccccc4)C[C@H]23)cc1	PAX8 reporter 76 (no result: FN deposition inh, HIV Env fusion)
C[C@H](CO)N1C[C@H](C)[C@H](CN(C)S(=O)(=O)c2ccc(Cl)cc2)OCCCC[C@H](C)Oc2ccc(NS(=O)(=O)c3ccccc3)cc2C1=O	PAX8 reporter 72.3
COc1ccc(NC(=O)Nc2ccc3c(c2)C(=O)N([C@@H](C)CO)C[C@H](C)[C@@H](CN(C)S(=O)(=O)c2ccc(Cl)cc2)OCCCC[C@H](C)O3)cc1	none
CC(=O)Nc1ccc2c(c1)C(=O)N(C)C[C@H](C)[C@H](CN(C)C(C)=O)O2	none (no result: CFTR F508del cor, EWS-Fli block, PGC1a acetyl inh, HIV Env fusion, PAX8 reporter)
